# Source: PubChem
# DNMT1 block: inhibitors of human DNMT1; DNMT1 molecular beacon, Hinp1I cleavage, fluorescence; inhibition (reported as % activation of signal), % at 10 µM; 360,000 compounds, 0.83% hits; in the data active = inhibition above about 50%
# LMPTP block: LMPTP (human) inhibition. P24666. recombinant LMPTP-A, OMFP fluorogenic substrate, fluorescence intensity. inhibition, % at 20 µM. 360,000 compounds, 0.22% hits;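 active = compounds that cut the enzyme signal by at least half of the control window in the single-dose screen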;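 also: plate controls were DMSO wells with enzyme plus substrate for no effect and substrate without enzyme for full effect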
#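 Assay system: LMPTP-A enzyme. Input: 0.625 nM LMPTP-A final. Probe or stimulus: 400 µM OMFP. Compound dosing: single 20 µM dose. Schedule: 50 min dark incubation at room temperature. Detection: fluorescence intensity of OMFP turnover product. Read-out: percent inhibition versus substrate-only and uninhibited controls. Benchmarks: no-enzyme low control, uninhibited high control.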
# STEP inh: blocks human striatal-enriched tyrosine phosphatase. inhibition, % at 20 µM. P54829. recombinant STEP, OMFP fluorogenic substrate, fluorescence. 360,000 compounds, 0.25% hits;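 active = inhibition at 20 µM, scaled per plate between control wells, above about 37%, limit read from the data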;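 also: 0% = DMSO with enzyme and substrate and 100% = substrate only without enzyme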
# Target sequence (P54829 whole entry, looked up): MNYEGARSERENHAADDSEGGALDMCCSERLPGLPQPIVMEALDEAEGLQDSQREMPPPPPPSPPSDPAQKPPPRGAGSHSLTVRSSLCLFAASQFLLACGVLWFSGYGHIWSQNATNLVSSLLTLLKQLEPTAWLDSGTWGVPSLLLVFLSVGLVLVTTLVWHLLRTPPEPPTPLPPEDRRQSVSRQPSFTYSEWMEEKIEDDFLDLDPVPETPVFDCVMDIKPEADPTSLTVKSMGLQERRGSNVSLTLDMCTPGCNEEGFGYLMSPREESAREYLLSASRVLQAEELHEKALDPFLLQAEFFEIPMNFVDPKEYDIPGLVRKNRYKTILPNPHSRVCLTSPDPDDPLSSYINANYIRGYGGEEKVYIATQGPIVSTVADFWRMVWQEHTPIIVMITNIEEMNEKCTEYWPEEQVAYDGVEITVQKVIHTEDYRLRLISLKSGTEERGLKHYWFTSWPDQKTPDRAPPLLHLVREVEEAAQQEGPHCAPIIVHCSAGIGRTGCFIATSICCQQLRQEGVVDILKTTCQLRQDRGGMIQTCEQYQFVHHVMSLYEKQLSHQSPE
#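 System: STEP phosphatase, cell-free reaction; Buffer or medium: Bis-Tris pH 6.0 buffer with DTT, detergent; Incubation: 20 min at room temperature, dark; Measured by: fluorescence, 480/540 nm.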
# SUMO1-SIM PPI: modulators of human SUMO1-mediated protein-protein interactions | 360,000 compounds, 0.33% hits | SUMO1 binding to a labelled peptide, TR-FRET, 1 h | P63165 | inhibition, % at 20 µM; in the data active = inhibition above about 37%
# Target sequence (P63165 whole entry, looked up): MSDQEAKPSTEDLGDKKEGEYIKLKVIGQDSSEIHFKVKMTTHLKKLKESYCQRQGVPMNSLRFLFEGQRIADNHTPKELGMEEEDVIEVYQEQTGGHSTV
# Scp1 inh: Scp-1 (human) phosphatase inhibition; Q9GZU7; Recombinant Scp1, phosphopeptide, malachite green phosphate absorbance; inhibition, % at 20 µM; 340,000 compounds, 0.88% hits;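 active = inhibition above about 50% at 20 µM, limit read from the data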;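 also: plate controls were DMSO wells with enzyme for no effect and wells lacking enzyme for full effect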
#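 Material: truncated SCP-1 phosphatase (76-261aa) / Buffer or medium: 50 mM Tris acetate pH 5.5, 0.005% Tween-20, 10 mM MgCl2 / Compound dosing: one concentration, 20 µM, with 1.0% DMSO / Incubation: 45 min room-temperature reaction, 5 min colour, 30 min stabiliser / Detection: colorimetric free-phosphate detection, absorbance 630 nm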
# GRK2 aptamer HTS: inhibitors of human GRK2 displacing RNA aptamer | inhibition of aptamer binding, % at 10 µM | 330,000 compounds, 0.59% hits | bead flow cytometry, FAM-aptamer displacement from GRK2 | P25098;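 active = inhibition of aptamer binding above 40%, roughly 3 SD of noise, on plates passing a quality check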;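 also: median bead fluorescence of bound FAM aptamer so fluorescent compounds give negative values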
# GRK2 inh confirm: confirmation of human GRK2 inhibitors displacing RNA aptamer; shares compounds with GRK2 aptamer HTS; bead-bound GRK2, FAM-aptamer displacement, flow cytometry; aptamer displacement, % at 10 µM; 2,000 compounds, 4% hits;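 active = aptamer displacement above 40%, near three times the noise of non-fluorescent compounds, on plates passing quality checks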;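 also: negative values mostly reflect intrinsic compound fluorescence rather than true enhancement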
# Aptamer quench SP: quenches fluorescent RNA aptamer, GRK2 hit artifact; shares compounds with GRK2 aptamer HTS; 2,000 tested, under 10 active; Carboxyfluorescein RNA aptamer on beads, flow cytometry quenching; stronger effect = lower value; fluorescence response (% of DMSO), % at 10 µM; AID 504580;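 active = compounds that quench the bead-bound fluorescent RNA probe, cutting fluorescence to under half of the solvent control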;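 also: counterscreen run without GRK2 so only probe quenching by compound is measured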
# GRK2 CP2: confirmation of human GRK2 inhibitors binding RNA aptamer site | shares compounds with GRK2 aptamer HTS | bead-bound GRK2, FAM-aptamer displacement, flow cytometry | inhibition of aptamer binding, % at 10 µM | 360 tested, under 10 active | AID 504782;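 active = inhibition of aptamer binding above 40%, about triple the noise seen with nonglowing compounds, on plates passing quality control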;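 also: negative values mostly come from compounds that fluoresce themselves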
# FAM quench SP: quenches fluorescent RNA aptamer, GRK2 hit artifact. fluorescence response vs DMSO, % at 10 µM. shares compounds with GRK2 aptamer HTS. carboxyfluorescein RNA aptamer beads, flow cytometry quenching; stronger effect = lower value. 360 tested, under 10 active. AID 588494;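 active = response vs DMSO under 50%, meaning signal dropped by over half, treated as fluorescence quencher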;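 also: labelled aptamer on streptavidin beads without GRK2 as a quench counter-screen; 100% = bead fluorescence of DMSO wells and lower means quenching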
# An asterisk follows results filed as active; . = no result shown. Only some compounds are listed: those with a hit (about 2.1% of all), similar ones and a draw of the others.
SMILES,DNMT1 block,LMPTP block,STEP inh,SUMO1-SIM PPI,Scp1 inh,GRK2 aptamer HTS,GRK2 inh confirm,Aptamer quench SP,others
Cc1nc2c(C#N)c(C)[nH]n2c(=O)c1Cc1ccccc1,5,-2,1,18,-5,1,.,.,
CCOC(=O)c1ccc2nc(NC(=O)C(C)C)sc2c1,3,-1,-3,3,-13,62*,-1,97,
Cc1cc2cc(CN3C(=O)c4ccccc4C3=O)ccc2n1C,10,19,-1,-9,-9,46*,34,95,
Cc1cc(C(=O)COC(=O)C(C)NC(N)=O)c(C)n1Cc1ccco1 (centres undefined),-2,2,-1,2,11,5,.,.,
Cc1ccc(/C=C2\C(=O)ON=C2c2ccccc2)o1,1,-1,-2,-6,-5,0,.,.,
COc1cccc(CN(Cc2cccnc2)S(=O)(=O)c2ccc(-n3cnnn3)c(C)c2)c1,5,-1,2,2,11,29,-2,107,
CC1(Oc2ccc(Cl)cc2)CCN(Cc2ccc(-c3ccccn3)cc2)C1 (centres undefined),1,2,3,-5,.,.,.,.,
COc1ccccc1Cc1c(-c2ccco2)nc2ccc(Cl)cn12,25,6,0,4,.,.,.,.,
Cc1cc(C2=CC(=O)C[C@H](c3ccc(F)cc3)C2)ccc1F,-1,4,3,-5,.,.,.,.,
O=C(Nc1ccc(N2CCOCC2)cc1N1CCOCC1)c1ccc(Br)cc1,-4,-1,0,6,4,0,.,.,
N#Cc1cc2cc3c(cc2nc1SCC(=O)N1CCCC1)OCCO3,3,0,-2,-31,-3,0,.,.,
COc1ccc(-n2nc3c(N4CCC(C(=O)NCc5ccccc5C)CC4)nnc(C)c3c2C)cc1,21,26,-2,16,30,0,.,.,
O=C(NCCO)c1ccc(-c2ccc3nncn3c2)cc1,6,-1,-3,-9,.,.,.,.,
c1ccc(C[C@H]2COc3c4ccccc4nn32)cc1,.,0,.,-2,.,.,.,.,
COc1ccc(CNC(=O)COC(=O)c2ccc3c(c2)OCCO3)cc1,0,-2,2,2,-18,58*,-4,104,
CCCCn1nnnc1C(c1ccccc1)N1CCN(C/C=C/c2ccccc2)CC1 (centres undefined),-7,2,-2,1,.,.,.,.,
Cc1cc(C)cc(C(O)c2ncc(-c3cccc(C(F)(F)F)c3)[nH]2)c1 (centres undefined),0,0,-2,2,.,.,.,.,
O=C(COC(=O)Cc1ccsc1)NCc1ccc(Cl)cc1,1,-2,-2,3,8,0,.,.,
O=C(Cc1cccnc1)N[C@@H]1CC[C@H](CCn2cc(Cc3ccccc3)nn2)O[C@@H]1CO,.,-2,.,0,.,.,.,.,
OC[C@@H]1CN(CCN2CCOCC2)C[C@H](n2cnc3c(N4CCCC4)ncnc32)O1,3,4,-5,-6,.,.,.,.,
CCN(CC(=O)Nc1ccc(NC(C)=O)cc1)C(=O)C1CC(=O)N(CCc2ccc(OC)c(OC)c2)C1 (centres undefined),-7,-10,-2,-94,-7,92*,-63,98,
O=C1C=C(NCc2ccco2)CC(c2ccc(Cl)cc2)C1 (centres undefined),-3,1,0,2,0,86*,-1,98,
Cc1ccc2c(nc3s/c(=C\c4ccc(-c5ccccc5C(=O)O)o4)c(=O)n32)c1C,63*,11,34,18,76*,49*,2,105,
Cc1ccc(-c2nc3c(c(=O)[nH]c(=O)n3Cc3ccccc3)n2Cc2ccccc2)o1,6,2,5,-1,-3,.,.,.,
O=C(Cn1c2ccccc2c(=O)c2ccccc21)Nc1ccccc1F,12,25,-2,2,-7,1,.,.,
SMILES,DNMT1 block,LMPTP block,STEP inh,SUMO1-SIM PPI,Scp1 inh,GRK2 aptamer HTS,GRK2 inh confirm,Aptamer quench SP,others
C/C(N)=C(/C#N)C(=O)CSc1nnc(Nc2cccc(C)c2C)s1,-6,2,0,2,8,2,.,.,
CC(=O)c1cn(CC(=O)Nc2ccccc2F)c2ccccc12,2,-2,2,1,-2,72*,-6,103,
Nc1[nH]c(C(=O)c2ccccc2)c(-c2ccc(Cl)cc2)c1C(=O)NCc1ccccc1,.,-2,.,-5,.,.,.,.,
CNc1cc(-c2cccc(C(=O)N3CCOCC3)c2)ncn1,3,-1,2,0,.,.,.,.,
CC(=O)Nc1cc(-c2ccc(N)nc2)cn2c(-c3cccc(C(F)(F)F)c3)cnc12,-46,0,2,-6,.,.,.,.,
CCCS(=O)(=O)NC(=O)C1(C)CCN(C(=O)c2ccccc2C(F)(F)F)C1 (centres undefined),5,1,0,3,.,.,.,.,
CCc1nn2c(N3CCOCC3)cc(C)nc2c1-c1ccccc1,1,-1,-1,6,4,4,9,99,
O=C(O)c1cccc(CN2C(=O)c3ccccc3C2=O)c1,4,0,-3,-3,3,0,.,.,
CC(C)CC1(C)NC(=O)N(CC(=O)Nc2ccccc2Br)C1=O (centres undefined),-4,-1,-1,0,-10,0,.,.,
Cc1nc(SCC(=O)Nc2c(C)n(C)n(-c3ccccc3)c2=O)c2cnn(-c3ccccc3)c2n1,-2,1,2,4,-8,.,.,.,
Cc1cc(C)nc(SCNC(=O)c2ccccc2)n1,0,-1,-1,0,0,48*,-2,99,
O=C(O)c1ccc(Cl)c(N2C(=O)Nc3ccccc3N2O)c1,0,-1,1,11,-4,2,.,.,
COc1ccc(CC2S/C(=N/N=C/c3ccc(O)cc3)NC2=O)cc1 (centres undefined),-4,-2,-1,0,-3,100*,1,96,
CCN(CC)C(=O)Cn1cc(C(=O)C(=O)N2CCc3ccccc32)c2ccccc21,1,0,-1,4,-9,40,-1,100,
